According to ChEMBL document CHEMBL5236602, “Synthesis and Characterization of NUC-7738, an Aryloxy Phosphoramidate of 3'-Deoxyadenosine, as a Potential Anticancer Agent” (J Med Chem, 2022):
Calls of active or inactive are those of the source. The calls are words filed in the database; no cut-off is given here.

Experiments:
[1] = Prodrug conversion in human CCRF-CEM cells assessed as fold increase in 3'-dATP level at 50 uM incubated for 2 hrs by LC-MS/MS analysis relative to 3'-Deoxyadenosine; format: ADME, cell-based
[2] = Prodrug conversion in human RL cells assessed as fold increase in 3'-dATP level at 50 uM incubated for 2 hrs by LC-MS/MS analysis relative to 3'-Deoxyadenosine; format: ADME, cell-based
[3] = Prodrug conversion in human K562 cells assessed as fold increase in 3'-dATP level at 50 uM incubated for 2 hrs by LC-MS/MS analysis relative to 3'-Deoxyadenosine; format: ADME, cell-based; settings: k562, 2 h
[4] = Prodrug conversion in human HL-60 cells assessed as fold increase in 3'-dATP level at 50 uM incubated for 2 hrs by LC-MS/MS analysis relative to 3'-Deoxyadenosine; format: ADME, cell-based; settings: hl-60, 2 h
KG-1 [5] = assay: Cytotoxicity against human KG-1 cells assessed as maximum cell growth inhibition incubated for 72 hrs by MTS assay relative to control; format: functional
Outline: (§1)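 Cells from the 20-line panel were seeded the day before dosing, then exposed to compound for 72 h. MTS was added, followed by 4 h at 37 °C, and absorbance was read. Nine serial 3.16-fold dilutions were tested, top 198 μM, in duplicate. MI% is the maximum inhibitory effect across the tested concentration range.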

K562 [6] = assay: Cytotoxicity against human K562 cells assessed as cell death incubated for 72 hrs by MTS assay; format: functional; settings: read-out: LC50 (the source's name)
Outline: (§2)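 Contracted MTS assay. Cells seeded the day before treatment and exposed 72 h to nine serial concentrations (3.16-fold steps, top 198 μM), tested in duplicate. MTS added, then 4 h at 37 °C and absorbance read. LC50 is the concentration killing 50% of cells. MI% is the maximum inhibition over the tested range.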

K562 [7] = assay: Cytotoxicity against human K562 cells assessed as maximum cell growth inhibition incubated for 72 hrs by MTS assay relative to control; format: functional; outline: as §1
HepG2 [8] = assay: Cytotoxicity against human HepG2 cells assessed as cell death incubated for 72 hrs by MTS assay; format: functional; settings: read-out: LC50 (the source's name); outline: as §2
CCRF-CEM [9] = assay: Cytotoxicity against human CCRF-CEM cells assessed as cell death incubated for 72 hrs by MTS assay; format: functional; settings: read-out: LC50 (the source's name); outline: as §2
MCF7 [10] = assay: Cytotoxicity against human MCF7 cells assessed as cell death incubated for 72 hrs by MTS assay; format: functional; settings: read-out: LC50 (the source's name); outline: as §2
KG-1 [11] = assay: Cytotoxicity against human KG-1 cells assessed as cell death incubated for 72 hrs by MTS assay; format: functional; outline: as §2
HL-60 [12] = assay: Cytotoxicity against human HL-60 cells assessed as cell death incubated for 72 hrs by MTS assay; format: functional; settings: read-out: LC50 (the source's name); outline: as §2
MCF7 [13] = assay: Cytotoxicity against human MCF7 cells assessed as maximum cell growth inhibition incubated for 72 hrs by MTS assay relative to control; format: functional; outline: as §1
MOLT-4 [14] = assay: Cytotoxicity against human MOLT-4 cells assessed as maximum cell growth inhibition incubated for 72 hrs by MTS assay relative to control; format: functional; outline: as §1
MOLT-4 [15] = assay: Cytotoxicity against human MOLT-4 cells assessed as cell death incubated for 72 hrs by MTS assay; format: functional; settings: read-out: LC50 (the source's name); outline: as §2
HL-60 [16] = assay: Cytotoxicity against human HL-60 cells assessed as maximum cell growth inhibition incubated for 72 hrs by MTS assay relative to control; format: functional; outline: as §1
HepG2 [17] = assay: Cytotoxicity against human HepG2 cells assessed as maximum cell growth inhibition incubated for 72 hrs by MTS assay relative to control; format: functional; outline: as §1
CCRF-CEM [18] = assay: Cytotoxicity against human CCRF-CEM cells assessed as maximum cell growth inhibition incubated for 72 hrs by MTS assay relative to control; format: functional; outline: as §1
MV4-11 = assay: Cytotoxicity against human MV4-11 cells assessed as maximum cell growth inhibition incubated for 72 hrs by MTS assay relative to control; format: functional; outline: as §1
Leukemic stem cell [19] = assay: Cytotoxicity against human leukemic stem cells (Lin-/CD34+/CD38-/CD123+) in myeloid leukemia cell line KG-1a assessed as reduction in LSC population at >1 uM incubated for 72 hrs
[20] = Stability in human plasma assessed as reduction in parent compound concentration at 20 uM measured after 4 hrs by UPLC-MS/MS analysis; format: ADME, cell-free
Outline: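 Human plasma, with or without 1 μM EHNA as ADA inhibitor, was spiked with 20 μM compound at 37 °C/5% CO2. Samples were quenched in methanol, 1:3 sample:methanol, kept 30 min on ice and centrifuged. The supernatant was dried, reconstituted in 10% acetonitrile and quantified by UPLC-MS/MS over time.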

Adenosine deaminase [21] = target: T1, Adenosine deaminase (Bos taurus, UniProt P56658); assay: Metabolic stability assessed as bovine recombinant adenosine deaminase-mediated 3'-deoxyinosine metabolite formation by measuring shift in maximum absorption at 62.5 uM measured after 2 mins by UV absorption spectra based analysis; format: ADME; settings: cattle
Outline: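 Bovine recombinant ADA suspension was diluted in phosphate buffer, pH 7.4, and filtered at 0.2 μm. Substrate at 62.5 μM was added to 17 μL of the ADA solution. UV spectra were scanned at 220–350 nm, 2 nm resolution, every 0.1 min for 10 min to 12 h, with an ADA-only blank subtracted. The read-out is the shift of the 265 nm maximum.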

Leukemic stem cell [22] = assay: Cytotoxicity against human leukemic stem cells (Lin-/CD34+/CD38-/CD123+) in myeloid leukemia cell line KG-1a assessed as preferential cell killing incubated for 72 hrs
[23] = Prodrug activation assessed as Saccharomyces cerevisiae carboxypeptidase Y-mediated (2R)-2-(((((2S,4R,5R)-5-(6-amino-9H-purin-9-yl)-4-hydroxytetrahydrofuran-2-yl)methoxy)(phenoxy)phosphoryl)amino)propanoic acid formation at 5 mg measured for 4 mins by 31P-NMR analysis
Outline: (§3)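 Prodrug (5 mg) in acetone-d6 with trizma buffer pH 7.6, with a t = 0 31P NMR (202 MHz) reference taken first. Carboxypeptidase Y stock (50 units/mL in trizma pH 7.6) added. 31P NMR spectra recorded over time to follow intermediate and aminoacyl phosphoramidate signals.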

CCRF-CEM [24] = assay: Potency index, ratio of 3'-Deoxyadenosine LC50 to test compound LC50 for cytotoxicity against human CCRF-CEM cells assessed as cell death incubated for 72 hrs by MTS assay; format: functional
[25] = Stability in human plasma assessed as reduction in parent compound concentration at 20 uM measured upto 4 hrs by UPLC-MS/MS analysis; format: ADME, cell-free
[26] = Drug concentration in mouse plasma at 20 uM measured after 30 sec by UPLC-MS/MS analysis; format: ADME, cell-free
RL [27] = assay: Potency index, ratio of 3'-Deoxyadenosine LC50 to test compound LC50 for cytotoxicity against human RL cells assessed as cell death incubated for 72 hrs by MTS assay; format: functional
[28] = Stability in human plasma assessed as reduction in parent compound concentration at 20 uM incubated for 4 hrs in presence of adenosine deaminase inhibitor, EHNA by UPLC-MS/MS analysis; format: ADME, cell-free
K562 [29] = assay: Potency index, ratio of 3'-Deoxyadenosine LC50 to test compound LC50 for cytotoxicity against human K562 cells assessed as cell death incubated for 72 hrs by MTS assay; format: functional
[30] = Prodrug activation assessed as Saccharomyces cerevisiae carboxypeptidase Y-mediated (2R)-2-(((((2S,4R,5R)-5-(6-amino-9H-purin-9-yl)-4-hydroxytetrahydrofuran-2-yl)methoxy)(hydroxy)phosphoryl)amino)propanoic acid formation at 5 mg measured over 1 hr by 31P-NMR analysis; outline: as §3
RL [31] = assay: Cytotoxicity against deoxynucleotidyl transferase-negative human RL cells assessed as cell death preincubated with adenosine kinase inhibitor, A-134974 for 5 mins followed by compound addition and […]; format: functional, cell-based
HL-60 [32] = assay: Potency index, ratio of 3'-Deoxyadenosine LC50 to test compound LC50 for cytotoxicity against human HL-60 cells assessed as cell death incubated for 72 hrs by MTS assay; format: functional
CCRF-CEM [33] = assay: Cytotoxicity against deoxynucleotidyl transferase-positive human CCRF-CEM cells assessed as cell death preincubated with adenosine deaminase inhibitor, EHNA for 5 mins followed by compound addition and […]; format: functional, cell-based
[34] = Drug concentration in human plasma at 20 uM measured after 30 sec by UPLC-MS/MS analysis; format: ADME, cell-free
[35] = Drug metabolism in mouse plasma assessed as metabolite formation by measuring reduction in parent compound concentration at 20 uM incubated for 24 hrs in presence of adenosine deaminase inhibitor, EHNA by UPLC/MS/MS analysis; format: ADME, cell-free
Jurkat = assay: Potency index, ratio of 3'-Deoxyadenosine LC50 to test compound LC50 for cytotoxicity against human Jurkat cells assessed as cell death incubated for 72 hrs by MTS assay; format: functional
RL [36] = assay: Cytotoxicity against deoxynucleotidyl transferase-negative human RL cells assessed as cell death preincubated with adenosine deaminase inhibitor, EHNA for 5 mins followed by compound addition and […]; format: functional, cell-based
Adenosine deaminase [37] = target: T1, Adenosine deaminase; assay: Metabolic stability assessed as bovine recombinant adenosine deaminase-mediated 3'-deoxyinosine metabolite formation by measuring shift in maximum absorption at 62.5 uM measured upto 2 hrs by UV absorption spectra based analysis; format: ADME; settings: cattle

T1 sequence (P56658 whole entry): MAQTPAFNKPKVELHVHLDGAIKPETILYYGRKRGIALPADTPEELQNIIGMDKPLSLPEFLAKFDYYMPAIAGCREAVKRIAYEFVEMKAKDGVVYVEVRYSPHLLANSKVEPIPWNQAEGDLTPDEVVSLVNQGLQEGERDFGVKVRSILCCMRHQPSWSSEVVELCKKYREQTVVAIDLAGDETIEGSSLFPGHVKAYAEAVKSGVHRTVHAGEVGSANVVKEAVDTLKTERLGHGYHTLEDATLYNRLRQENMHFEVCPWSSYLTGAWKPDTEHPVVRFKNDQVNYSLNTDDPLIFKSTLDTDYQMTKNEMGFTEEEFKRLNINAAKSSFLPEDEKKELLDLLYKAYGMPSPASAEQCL

Structure (SMILES): CCOC(=O)CCc1ccccc1OP(=O)(N[C@@H](C)C(=O)OCc1ccccc1)OC[C@@H]1C[C@@H](O)[C@H](n2cnc3c(N)ncnc32)O1 (some centres not stated)
- fold change (FC) [1]: 2
- fold change (FC) [2]: 2
- fold change (FC) [3]: 2
- fold change (FC) [4]: 2
- Imax (KG-1 [5]): 69%

Structure (SMILES): Nc1ncnc2c1ncn2[C@@H]1O[C@H](COP(=O)(NCC(=O)OCc2ccccc2)Oc2ccccc2)C[C@H]1O (some centres not stated)
- CC50 (K562 [6]): 15.4 µM
- Imax (K562 [7]): 92%
- CC50 (HepG2 [8]): 142 µM
- CC50 (CCRF-CEM [9]): 14.9 µM
- CC50 (MCF7 [10]): 15.5 µM
- LC50 (KG-1 [11]): 136.56 µM
- CC50 (HL-60 [12]): 45.2 µM
- Imax (MCF7 [13]): 87%
- Imax (MOLT-4 [14]): 93%
- CC50 (MOLT-4 [15]): 3.55 µM
- Imax (HL-60 [16]): 82%
- Imax (HepG2 [17]): 59%
- Imax (KG-1 [5]): 65%
- Imax (CCRF-CEM [18]): 94%

Structure (SMILES): CC(=O)O[C@H]1C(=O)[C@@]2(C)[C@H]([C@H](OC(=O)c3ccccc3)[C@]3(O)C[C@H](OC(=O)[C@H](O)[C@@H](NC(=O)c4ccccc4)c4ccccc4)C(C)=C1C3(C)C)[C@]1(OC(C)=O)CO[C@@H]1C[C@@H]2O [PACLITAXEL]
- Imax (KG-1 [5]): 89%

Structure (SMILES): C[C@H](N[P@](=O)(OC[C@@H]1C[C@@H](O)[C@H](n2cnc3c(N)ncnc32)O1)Oc1ccccc1)C(=O)OCc1ccccc1
- Imax (MV4-11): 100%

Structure (SMILES): C[C@H](N[P@@](=O)(OC[C@@H]1C[C@@H](O)[C@H](n2cnc3c(N)ncnc32)O1)Oc1ccccc1)C(=O)OCc1ccccc1
- Imax (KG-1 [5]): 90%

Structure (SMILES): Nc1ncnc2c1ncn2[C@@H]1O[C@H](CO)C[C@H]1O [CORDYCEPIN]
- Activity (Leukemic stem cell [19]): Active
- Stability [20]: Unstable
- Stability (Adenosine deaminase [21]): Unstable

Structure (SMILES): C[C@H](NP(=O)(OC[C@@H]1C[C@@H](O)[C@H](n2cnc3c(N)ncnc32)O1)Oc1ccccc1)C(=O)OCc1ccccc1 (some centres not stated) [FOSDESDENOSINE SIPALABENAMIDE]
- Activity (Leukemic stem cell [22]): Active
- Drug metabolism [23]: Metabolite_Detected
- Activity (Leukemic stem cell [19]): Active
- RatioLC50 (CCRF-CEM [24]): 3
- fold change (FC) [1]: 3
- Stability [25]: Stable
- concentration at 0.5 min, 20 µM [26]: 0.5 ng/mL
- RatioLC50 (RL [27]): 3
- Stability [28]: Stable
- fold change (FC) [2]: 3
- RatioLC50 (K562 [29]): 3
- Drug metabolism [30]: Metabolite_Detected
- Activity (RL [31]): Active
- RatioLC50 (HL-60 [32]): 3
- Activity (CCRF-CEM [33]): Active
- fold change (FC) [3]: 3
- fold change (FC) [4]: 3
- concentration at 0.5 min, 20 µM [34]: 10000 ng/mL
- Drug metabolism [35]: Metabolite_Detected
- RatioLC50 (Jurkat): 200
- Activity (RL [36]): Active
- Stability (Adenosine deaminase [37]): Stable
